# Results as given in ChEMBL document CHEMBL1143981, “Exploring the potential of 3'-O-carboxy esters of thymidine as inhibitors of ribonuclease A and angiogenin” (Bioorg Med Chem, 2008).
# pIC50, pKi: −log10 of the molar value. The source made the active and inactive calls. No cut-off for these calls is given here.
# Legend:
# [1] = Inhibition of RNase A by precipitation assay
# Summary of the method: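 Yeast tRNA substrate (0.1 mg) in 0.1 M Tris–HCl, pH 7.5, with 5 mM EDTA and 10 µg HSA, 50 µl final. Enzyme (0.2 µM solution) was preincubated with inhibitor (225 µM solution) before addition. Reaction ran at 37 °C for 30 min. It was quenched with ice-cold 1.14 N perchloric acid containing 6 mM uranyl acetate, held on ice 30 min, then centrifuged at 4 °C.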
# [2] = molecular target: Ribonuclease pancreatic; assay: Activity at RNase A
# Summary of the method: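 Spectrophotometric kinetics with 2',3'-cCMP substrate in oligo(vinylsulfonic acid)-free 0.1 M Mes–NaOH, pH 6.0, with 0.1 M NaCl. RNase A was at 10 µM. Substrate ranged 0.14–0.28 mM with inhibitor 0–6.7 µM, or 0.13–0.25 mM with inhibitor 0–62 µM, depending on compound. Inhibition constants came from initial velocities via Eadie–Hofstee plots (V vs V/[S]), using the slopes.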
# [3] = molecular target: T1, Ribonuclease pancreatic (Homo sapiens) (UniProt P07998); assay: Inhibition of RNase A assessed as tRNA degradation by agarose-gel based assay
# T1 sequence (whole entry): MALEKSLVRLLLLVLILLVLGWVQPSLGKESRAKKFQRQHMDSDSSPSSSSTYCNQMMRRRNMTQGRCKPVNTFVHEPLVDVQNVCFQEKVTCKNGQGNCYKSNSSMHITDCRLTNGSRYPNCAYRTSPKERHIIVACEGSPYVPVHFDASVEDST
# Summary of the method: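 RNase A (0.66 µM solution) was preincubated 6 h with 1.5 mM inhibitor solution, 50 µl total. An aliquot was then mixed with yeast tRNA (5.0 mg/ml, freshly dissolved in RNase-free water) for 30 min. Samples ran on 1.1% agarose, and undegraded tRNA was visualized by ethidium bromide staining under UV.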
pIC50 [1],pKi [2],Activity [3],SMILES
3.47,4.02,Active,Cc1cn([C@H]2C[C@H](OC(=O)c3ccccc3)[C@@H](CO)O2)c(=O)[nH]c1=O
3.51,3.99,Active,Nc1ccn([C@@H]2O[C@H](CO)[C@@H](OP(=O)(O)O)[C@H]2O)c(=O)n1
3.78,4.88,,Cc1cn([C@H]2C[C@H](OP(=O)(O)O)[C@@H](CO)O2)c(=O)[nH]c1=O
3.71,4.38,Active,CC(=O)O[C@H]1C[C@H](n2cc(C)c(=O)[nH]c2=O)O[C@@H]1CO
